In ChEMBL document CHEMBL1152347, “A selective account of effective paradigms and significant outcomes in the discovery of inspirational marine natural products” (J Nat Prod, 2009):
pIC50: −log10 of the molar value. Values after ≈ are worked out from the molar mass of the structure shown.

Key:
[1] = target: Methionine aminopeptidase 1 (Homo sapiens, UniProt P53582); test: Inhibition of methionine aminopeptidase 1
[2] = test system: HCT-116; test: Cytotoxicity against human HCT116 xenografted in SCID mouse at 12.3 mg/kg/day, iv administered as bolus dose from 3 days after tumor implantation for 5 days measured on day 9 relative to control; assay type: functional
Summary of the method: (§1)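 SCID mice implanted with HCT-116 tumour cells, dosed iv as a bolus daily for 5 days starting 3 days after inoculation and followed to day 30. Tumour response read as %T/C against untreated controls; body weights tracked over the 30 days and compared with untreated controls.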

[3] = test system: Mus musculus; test: Toxicity in human HCT116 xenografted SCID mouse assessed as increase in body weight at 25 mg/kg/day, iv administered as bolus dose from 3 days after tumor implantation for 5 days measured after 30 days; assay type: organism-based; parameters: route intravenous; conditions: in vivo, 720 h; summary of the method: as §1
[4] = test system: MDA-MB-435; test: Cytotoxicity against human MDA-MB-435 cells; assay type: functional, cell-based; conditions: for CC50: read-out: LC50 (the source's name)
[5] = test system: HCT-116; test: Cytotoxicity against human HCT116 xenografted in SCID mouse at 25 mg/kg/day, iv administered as bolus dose from 3 days after tumor implantation for 5 days measured on day 11 relative to control; assay type: functional; summary of the method: as §1
[6] = test system: Mus musculus; test: Toxicity in human HCT116 xenografted SCID mouse assessed as increase in body weight at 12.3 mg/kg/day, iv administered as bolus dose from 3 days after tumor implantation for 5 days measured after 30 days; assay type: organism-based; parameters: route intravenous; conditions: in vivo, 720 h; summary of the method: as §1
[7] = test system: KB; test: Cytotoxicity against human KB cells; assay type: functional, cell-based
[8] = test system: HCT-116; test: Cytotoxicity against human HCT116 cells; assay type: functional, cell-based
Summary of the method: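 HCT-116 cells in liquid culture; IC50 from two determinations, reported as their median.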

[9] = test system: HCT-116; test: Cytotoxicity against human HCT116 cells after 24 hrs by clonogenic assay; assay type: functional
Summary of the method: (§2)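 Clonogenic dose-response on HCT-116 cells with exposures of 2, 24 and 168 h; the value is the concentration giving 90% cell kill at each exposure time.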

[10] = test system: HCT-116; test: Cytotoxicity against human HCT116 cells after 2 hrs by clonogenic assay; assay type: functional; summary of the method: as §2
[11] = Toxicity in SCID mouse assessed as maximum tolerated dose; assay type: organism-based; conditions: in vivo
[12] = target: Methionine aminopeptidase 2 (Homo sapiens, UniProt P50579); test: Inhibition of methionine aminopeptidase 2
[13] = test system: HCT-116; test: Cytotoxicity against human HCT116 cells assessed as cell kill at >=20 pg/mL after 168 hrs by clonogenic assay; assay type: functional; summary of the method: as §2
[14] = test system: HCT-116; test: Cytotoxicity against human HCT116 cells assessed as cell kill at >=3 ng/mL after 2 hrs by clonogenic assay; assay type: functional; summary of the method: as §2
[15] = test system: HCT-116; test: Anticancer activity against human HCT116 xenografted in SCID mouse at 31 ug/mouse dosed as bolus dose after 23 days relative to control; assay type: functional
Summary of the method: (§3)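 Bolus injection into SCID mice bearing HCT-116 tumours at 125, 62 or 31 μg/mouse; tumour growth read as %T/C against controls at 23 days.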

[16] = test system: HCT-116; test: Cytotoxicity against human HCT116 cells assessed as cell kill at >=2 ng/mL after 24 hrs by clonogenic assay; assay type: functional; summary of the method: as §2
[17] = test system: PC-3; test: Cytotoxicity against human PC3 cells; assay type: functional, cell-based
[18] = test system: MCF7; test: Growth inhibition of human MCF7 cells; assay type: functional
[19] = test system: Mus musculus; test: Toxicity in human HCT116 xenografted SCID mouse at 125 ug/mouse dosed as bolus dose after 23 days; assay type: organism-based; conditions: in vivo, 552 h; summary of the method: as §3
[20] = test system: HCT-116; test: Anticancer activity against human HCT116 xenografted in SCID mouse at 62 ug/mouse dosed as bolus dose after 23 days relative to control; assay type: functional; summary of the method: as §3

Methionine aminopeptidase 2, sequence (P50579 whole entry): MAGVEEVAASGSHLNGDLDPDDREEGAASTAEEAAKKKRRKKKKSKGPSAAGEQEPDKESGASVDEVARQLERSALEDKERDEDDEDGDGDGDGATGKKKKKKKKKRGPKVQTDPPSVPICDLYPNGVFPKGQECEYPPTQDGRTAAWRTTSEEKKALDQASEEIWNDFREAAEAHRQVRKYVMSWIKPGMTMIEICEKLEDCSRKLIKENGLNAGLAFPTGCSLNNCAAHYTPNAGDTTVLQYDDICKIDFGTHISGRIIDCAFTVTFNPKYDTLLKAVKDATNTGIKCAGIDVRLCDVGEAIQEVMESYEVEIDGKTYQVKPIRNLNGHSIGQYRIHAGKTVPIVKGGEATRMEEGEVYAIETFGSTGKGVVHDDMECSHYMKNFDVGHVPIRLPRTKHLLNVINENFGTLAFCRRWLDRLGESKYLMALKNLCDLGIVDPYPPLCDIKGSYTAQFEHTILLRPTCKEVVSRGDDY

**Q.** With `CO[C@@H]1C(=O)CC[C@]2(CO2)[C@@]1(O)[C@@]1(C)O[C@@H]1CC=C(C)C` [OVALICIN] as the molecule, how does the IC50 [1] read?
**A.** Not Active

**Q.** With `CO[C@@H]1[C@H](OC(=O)NC(=O)CCl)CC[C@]2(CO2)[C@H]1[C@@]1(C)O[C@@H]1CC=C(C)C` [O-CHLOROACETYLCARBAMOYLFUMAGILLOL] as the molecule, how does the IC50 [1] read?
**A.** Not Active

**Q.** With `C=C1C[C@H](C)C[C@@H]2CC=C[C@@H](C/C=C\C(=O)O[C@H]([C@@H](O)/C=C/[C@@H]3CC(C)=CCO3)C[C@@H]3O[C@H]3[C@@H](O)C1)O2` [FIJIANOLIDE B] as the molecule, how does the T/C [2] read?
**A.** 80%

**Q.** And the Activity [3]?
**A.** Non-toxic

**Q.** And the pIC50 [4]?
**A.** 8.70

**Q.** What about the CC50 [4] of the same molecule?
**A.** 7 nM

**Q.** What about the T/C [5] of the same molecule?
**A.** 11%

**Q.** And the Activity [6]?
**A.** Non-toxic

**Q.** What about the pIC50 [7] of the same molecule?
**A.** 7.54

**Q.** What does the source list for `C=CC/C=C\Cc1csc(C(C)(C)[C@H](O)C/C=C\C(=C)CCNC(=O)OC)n1` [MYCOTHIAZOLE]?
**A.** IC50 [8]: 1.5 ng/mL (≈ 3.71 nM); Activity [9]: >10 µg/mL; Activity [10]: >10 µg/mL; MTD [11]: 3 mg/kg

**Q.** With `CC(C)(C)OC(=O)Nc1cccnc1C(=O)Nc1nccs1` as the molecule, how does the pIC50 [12] read?
**A.** < 3.52

**Q.** With `CO[C@@H]1[C@H](OC(=O)/C=C/C=C/C=C/C=C/C(=O)O)CC[C@]2(CO2)[C@H]1[C@@]1(C)O[C@@H]1CC=C(C)C` [FUMAGILLIN] as the molecule, how does the pIC50 [12] read?
**A.** 7.52

**Q.** What about the IC50 [1] of the same molecule?
**A.** Not Active

**Q.** With `CCC(C)CCCCCCCCCCC(=O)O[C@H]1CC[C@H](NC(=O)[C@H](OC)[C@H](O)[C@@H](O)[C@H](O)/C=C/C(C)C)C(=O)N(C)C1` (some centres not stated) [BENGAMIDE O] as the molecule, how does the pIC50 [12] read?
**A.** < 4.30

**Q.** With `C=C(C)C[C@H](OC)[C@H](O)C(=O)N[C@@H](OC)C1C[C@@H](O)C(C)(C)[C@@H](C[C@H](O)[C@@H](C)[C@@H]2Cc3c(C)c(O)cc(O)c3C(=O)O2)O1` (some centres not stated) [IRCINIASTATIN] as the molecule, how does the Activity [13] read?
**A.** 90%

**Q.** What about the Activity [14] of the same molecule?
**A.** 90%

**Q.** And the T/C [15]?
**A.** 86%

**Q.** What about the Activity [16] of the same molecule?
**A.** 90%

**Q.** What about the pIC50 [17] of the same molecule?
**A.** 9.00

**Q.** What about the GI50 [18] of the same molecule?
**A.** 5.2 nM

**Q.** What about the CC50 [4] of the same molecule?
**A.** < 2.5 nM

**Q.** And the Activity [19]?
**A.** Toxic

**Q.** And the T/C [20]?
**A.** 75%

**Q.** What about the MTD [11] of the same molecule?
**A.** 0.125 mg/kg
